# Screens from PubChem.
# Rows were chosen to be rich in hits. Some 4.7% of all compounds tested hit in one or more screens of this group.
# 697 NFkB inh – inhibitors of the PMA/ionomycin-induced NF-kB reporter in 697 B cells | 697 B-cell NF-kB luciferase reporter, 16 h | inhibition, % at 4 µM | actives 0.33% (n = 330,000) | AID 435022; in the data active = inhibition above about 35%
# aSyn 5UTR inh – MLPCN primary screen, SNCA 5' untranslated region. actives 0.82% (n = 300,000). inhibition, % (tested at 7.5 µM). alpha-synuclein 5'UTR reporter, inhibitor activity; in the data active = inhibition above about 60%;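 also: H4 neuroglioblastoma cells stably carrying SNCA 5'UTR luciferase fusion; 0% = DMSO wells and 100% = positive control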
# Jurkat NFkB inh – inhibitors of the PMA/ionomycin-induced NF-kB reporter in Jurkat cells. PMA/ionomycin-induced NF-kB luciferase reporter, luminescence. inhibition, % at 4 µM. AID 435003. actives 0.53% (n = 330,000); in the data active = inhibition above about 50%
# Mdm2-MdmX inh – human Mdm2/MdmX binding inhibition; O15151+Q00987; actives 3% (n = 330,000); SaOS-2 split-luciferase Mdm2/MdmX complementation, luminescence; AID 485346; inhibition, % at 8 µM;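 active = inhibition of at least 50% at 8 µM in the primary screen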
# VIM-2 inh – inhibitors of Pseudomonas aeruginosa VIM-2 metallo-beta-lactamase | purified VIM-2, nitrocefin hydrolysis, epi-absorbance fluorescence | inhibition, % at 5.6 µM | actives 0.89% (n = 290,000);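 active = inhibition above the mean of all tested compounds plus 3 SD, cutoff set per screening run, cut at about 7.5% in these data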;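 also: red hydrolysis product quenches plate fluorescence so inhibitors raise well fluorescence; 0% = enzyme with DMSO and 100% = DMSO without enzyme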
# IMP-1 inhibitor – inhibitors of Pseudomonas aeruginosa IMP-1 metallo-beta-lactamase. purified IMP-1, nitrocefin hydrolysis, epi-absorbance fluorescence. inhibition, % at 5.6 µM. actives 0.45% (n = 290,000);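 active = inhibition above the mean plus 3 SD of all compounds in the same screening run, cut at about 4.5% in these data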;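 also: 0% = IMP-1 with DMSO and 100% = DMSO wells lacking enzyme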
#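 System: purified IMP-1 / Input: IMP-1 dispensed at 0.2 nM / Medium: 50 mM HEPES pH 7.1, 50 µM ZnSO4, 0.05% Brij 35 / Timing: 15 min enzyme–compound preincubation, then 25 min nitrocefin reaction, 25 °C / Technique: plate fluorescence quenching by hydrolysis product, ex 480/em 530 nm / Repeats: singlicate testing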
# Mdm2-MdmX conf – confirmation of human Mdm2/MdmX interaction inhibitors | shares compounds with Mdm2-MdmX inh | Mdm2-MdmX binding, luminescent assay | inhibition, % at 8 µM | actives 55% (n = 10,000); in the data active = inhibition above about 40%
# FLuc counter – full-length luciferase inhibition in Mdm2/MdmX counter-screen. inhibition, % at 8 µM. actives 77% (n = 6,200). AID 504607. shares compounds with Mdm2-MdmX inh. SaOS-2 full-length luciferase counterscreen, luminescence;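 active = mean inhibition at 8 µM reaching about 37%, which flags the compound as non-specific, limit read from the data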;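 also: p53-null SaOS-2 cells with luciferase driven by a doxycycline-inducible promoter; compound on cells about two nights before reading with doxycycline added after day one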
# Numbers without * were called inactive; · = no result shown.
SMILES,697 NFkB inh,aSyn 5UTR inh,Jurkat NFkB inh,Mdm2-MdmX inh,VIM-2 inh,IMP-1 inhibitor,Mdm2-MdmX conf,FLuc counter
C#CCOCCOCCOCCNc1nc(N2CCN(C(=O)CCCCCCCCCCNC(=O)[C@H](CCCCN)n3cc(C)nn3)CC2)nc(N2CCN(C(=O)CCCCCCCCCCNC(=O)[C@H](CCCN=C(N)N)n3cc(C[C@@H](C)CC)nn3)CC2)n1,-5.5,·,-7.2,0.6,·,·,·,·
COc1cc2c(cc1OC)C(C1C(=O)CCCC1=O)N(C(=O)CCl)CC2 (configuration not stated),20.9,-6.6,-9.8,10.0,-3.8,-0.9,·,·
COC(=O)c1ccc(Nc2cc(C)nc3nc(C)nn23)cc1,14.7,0.3,-3.9,-13.2,7.2,1.6,·,·
Cc1sc(NC(=O)Cn2[nH]c(=O)c3ccccc3c2=O)nc1-c1ccccc1,-2.8,-13.6,-5.6,55.9*,-4.6,-3.5,8.2,·
COc1cccc2sc(N(CCCN(C)C)C(=O)c3ccc(S(=O)(=O)N4CCCc5ccccc54)cc3)nc12,-23.7,64.1*,29.4,79.9*,0.1,0.2,28.4,·
CC1(C)Cc2c(sc(NC(=O)c3ccc(C(=O)c4ccccc4)cc3)c2C(N)=O)C(C)(C)N1,-29.8,48.4,-1.5,72.8*,-0.6,0.0,57.4*,34.2
Cc1ccc(NC(=O)CCCc2c[nH]c3ccccc23)nc1,9.4,-1.0,11.6,10.1,-0.6,-2.2,·,·
NC(=O)c1ccccc1NC(=O)/C=C/c1ccccc1,-130.2,-116.5,-87.0,-101.9,-2.4,-4.1,·,·
Cc1cccc(C)c1-n1c(C)nn(CC2CC2)c1=O,7.6,6.9,-3.0,7.4,1.5,1.4,·,·
Brc1ccc2ncnc(NCc3ccco3)c2c1,-29.5,-63.8,-4.0,56.9*,-1.5,-2.5,22.2,·
Cc1ccnc2nc(C(=O)OCCOc3ccc(Cl)cc3)nn12,0.6,4.9,11.7,0.3,-1.4,-2.7,·,·
CCc1ccc2nc(N(CCCN(C)C)C(=O)c3ccc(S(=O)(=O)N4CCCc5ccccc54)cc3)sc2c1,-41.7,13.8,14.0,91.2*,0.4,-1.4,29.6,·
Cc1ccc(OCC(=O)O/N=C(\N)Cc2cccs2)cc1C,-7.2,-1.2,-15.9,-17.8,-2.0,-0.6,·,·
COc1ccc(NC(=O)C2CCN(S(=O)(=O)c3cccc4nonc34)CC2)cc1OC,11.3,13.9,24.1,-11.2,-1.4,-4.0,·,·
Cc1cccc(NC(=O)c2nc[nH]c2C(=O)NC2CCN(C(=O)OC(C)(C)C)CC2)c1,-6.5,·,11.5,54.7*,·,·,26.1,·
CCOC(=O)c1c(NC(=O)COc2ccccc2C#N)sc2c1CC(C)(C)NC2(C)C,-11.1,13.4,20.6,50.9*,0.1,-2.6,15.3,·
CC1CCN(C(=O)CN2C(=O)C(=O)N(C(C)C)C2=O)c2ccccc2S1 (configuration not stated),14.3,·,-1.8,7.2,·,·,·,·
CCOc1ccc(NC(=O)CCCOc2cc(=O)n(C)c3ccccc23)cc1,32.3,5.3,-3.2,51.6*,-0.5,-2.8,20.2,·
Cc1ccc(Cc2cnc(NC(=O)/C(C#N)=C/c3ccc(-c4ccc([N+](=O)[O-])cc4)o3)s2)cc1,-11.4,-29.2,-0.8,57.7*,-1.4,-1.4,5.0,·
O=C1/C(=C/c2ccccc2)SC(=S)N1CC(=O)N1CCCCC1c1cccnc1 (configuration not stated),7.6,-30.0,3.7,84.9*,-2.3,-1.6,31.8,20.6
Cc1ccc(C)c(N2CCN(c3ncccc3[N+](=O)[O-])CC2)c1,8.1,37.8,11.7,72.7*,-1.4,-3.0,23.2,·
Cc1cc(/C=C2/C(=O)NN(c3ccccc3)C2=O)c(C)n1-c1ccc(O)cc1,-189.5,-138.2,-16.8,51.8*,1.0,-2.8,75.5*,115.7*
O=S(=O)(O)c1cccc2c(N=Nc3ccc(O)c4ncccc34)cccc12,·,8.5,·,·,1.1,-6.9,·,·
COc1ccc(C2=NOC(C(=O)NCc3cccnc3)C2)cc1 (configuration not stated),-1.7,-8.0,-0.7,19.0,-1.2,-3.4,·,·
O=[N+]([O-])c1ccc(N2CCN(Cc3ccccc3)CC2)nc1,-2.3,19.9,14.3,-8.1,0.4,0.4,·,·
SMILES,697 NFkB inh,aSyn 5UTR inh,Jurkat NFkB inh,Mdm2-MdmX inh,VIM-2 inh,IMP-1 inhibitor,Mdm2-MdmX conf,FLuc counter
CCOc1ccc(NC(=O)C(Cc2ccccc2)N2C(=O)c3cccc4cccc(c34)C2=O)cc1 (configuration not stated),6.7,9.8,6.6,50.2*,-1.4,-1.4,47.2*,97.7*
CCOC(=O)c1ccc(Nc2nc(=O)c3cccnc3s2)cc1,-133.1,-133.2,-118.3,70.9*,-4.5,-3.2,40.6*,72.5*
COc1cc2c(ccc3cc(OC)c(OC)c(O)c32)cc1O,10.8,0.0,22.3,73.6*,·,·,38.0,31.4
CC(C)c1ccc(/C=N/n2cnnc2)cc1,-26.1,-10.0,-15.3,7.0,-1.6,-2.2,·,·
O=C(C1CCC(=O)N(C2CCCC2)C1)N1CCN(Cc2cccc(F)c2)CC1 (configuration not stated),-1.9,-4.4,-9.1,8.5,-2.9,-3.9,·,·
O=C(NCc1ccccc1)C1=C[C@@H](c2csc3ccccc23)C[C@@H](OCc2ccc(CO)cc2)O1,20.2,26.6,15.6,72.4*,-1.6,-2.7,32.4,·
O=C(Nc1ccccc1)Nc1ccc(Cl)c([N+](=O)[O-])c1,-22.7,-56.8,-11.9,79.6*,-1.7,-0.8,50.4*,42.7*
Cc1ccc(C)c(S(=O)(=O)N2CCCCC2CCNC(=O)C(=O)NCCc2ccco2)c1 (configuration not stated),1.2,21.6,8.0,8.2,·,·,·,·
Cn1nnnc1Sc1ncnc2scc(-c3ccc[nH]3)c12,-28.2,·,-17.1,69.4*,·,·,46.8*,29.2
O=C(CCS(=O)(=O)c1ccccc1)N(CCCN1CCOCC1)c1nc2c(F)cccc2s1,-15.5,-26.2,-30.3,78.9*,·,·,58.5*,38.0*
COc1ccc(C2CC(=O)c3cnc(NC(=O)c4ccccc4)nc3C2)c(OC)c1 (configuration not stated),-2.6,3.5,26.1,57.6*,-1.7,-1.5,41.0*,70.7*
Oc1c(CN2CCCCC2)cc(Br)c2cccnc12,2.1,111.5*,26.4,76.8*,-0.8,-4.2,74.7*,36.3*
CCOc1ccc2c(c1)OC(c1ccccc1)(C(F)(F)F)NC2=O (configuration not stated),5.6,2.8,8.6,8.9,-2.3,-4.8,·,·
Cc1cccc(NC(=O)c2nc[nH]c2C(=O)NCCN(CCNC(=O)c2[nH]cnc2C(=O)Nc2cccc(C)c2)CCNC(=O)c2[nH]cnc2C(=O)Nc2cccc(C)c2)c1,14.5,·,-6.6,85.9*,·,·,50.5*,38.8*
